APJ ag – agonists of human apelin receptor APJ, primary screen, CHO-K1 cells, PathHunter beta-arrestin, luminescence; AID 2520, 2010; 0% DMSO wells, 100% apelin; activation, % at 20 µM; hit rate 0.11% among 330,000; P35414;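 active = activation more than six SD over the plate average, tested at 20 µM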;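 also: 0% = DMSO alone and 100% = apelin-13 at 10 nM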
Target sequence (P35414 whole entry, looked up): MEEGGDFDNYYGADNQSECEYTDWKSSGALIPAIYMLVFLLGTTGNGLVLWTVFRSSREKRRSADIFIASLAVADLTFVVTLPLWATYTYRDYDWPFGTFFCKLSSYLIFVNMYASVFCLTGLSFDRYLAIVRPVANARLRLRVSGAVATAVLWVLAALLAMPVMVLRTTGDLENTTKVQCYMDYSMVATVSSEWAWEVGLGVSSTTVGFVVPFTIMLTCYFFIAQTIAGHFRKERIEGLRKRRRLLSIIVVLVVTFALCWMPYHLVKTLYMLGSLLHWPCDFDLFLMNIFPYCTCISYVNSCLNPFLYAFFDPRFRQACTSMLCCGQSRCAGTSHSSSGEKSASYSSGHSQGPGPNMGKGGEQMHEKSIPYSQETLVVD
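Material: engineered CHO-K1 APJ arrestin reporter cells; amount: 1000 CHO-K1 reporter cells seeded per well; incubation: compound stimulation 90 min at 25 °C, detection 60 min; signal: luminescent beta-gal fragment complementation, chemiluminescent substrate; read-out basis: APJ agonist activity; controls: DMSO-only wells as negative, 10 nM Apelin-13 as positive control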
EBI2 antag – EBI2 receptor antagonists, beta-arrestin recruitment, primary screen, cell-based, luminescence, 7a,25-OHC stimulation, uHTS; G-protein coupled receptor 183 (Homo sapiens), P32249; 7a,25-OHC stimulated; inhibition, % at 5 µM; hit rate 0.81% among 360,000; AID 651636, 2012; in the data active = inhibition above about 38%;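 also: enzyme fragment complementation signal reports receptor beta-arrestin coupling in cells; 0% = agonist plus DMSO wells and 100% = wells without agonist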
CXCR6 block – CXCR6 receptor inhibitors, primary screen, cell-based, beta-arrestin, luminescence, CHO-K1 PathHunter, 1536-well | hit rate 0.36% among 360,000 | inhibition, % at 20 µM; in the data active = inhibition above about 34%, passing the limit was not always enough;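 also: antagonist mode with CXCL16 agonist at 10 nM final; 0% = 10 nM CXCL16 with DMSO and 100% = unstimulated wells without agonist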
APJ antagonist – antagonists of human apelin receptor APJ, primary screen, CHO-K1 cells, beta-arrestin complementation, luminescence; P35414; inhibition, % at 20 µM; hit rate 0.32% among 330,000;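 active = inhibition above about 40% at 20 µM, limit read from the data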;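 also: cells challenged with 10 nM apelin-13 agonist together with compound; plate controls were apelin-13 plus DMSO wells for no effect and DMSO wells lacking apelin-13 for full effect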
CCR6 antag – CCR6 receptor antagonists, primary screen, cell-based, CHO-K1, luminescence, beta-arrestin, uHTS; CHO-K1 CCR6 PathHunter beta-arrestin, CCL20-stimulated; AID 493098, 2011; hit rate 0.49% among 340,000; inhibition, % at 20 µM;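 active = compounds whose inhibition of the agonist-driven luminescence signal at 20 µM reaches about 50%, limit read from the data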;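 also: cells stimulated with CCL20 at 14 nM final; plate controls were DMSO with CCL20 for no effect and DMSO without agonist for full effect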
EBI2 antag conf – EBI2 antagonist hit retest, beta-arrestin, confirmation, cell-based, single concentration, luminescence, 7a,25-OHC stimulation; 7a,25-OHC antagonism; inhibition, % at 5 µM; hit rate 29% among 2,400; AID 651997, 2013; shares compounds with EBI2 antag;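 active = inhibition of at least 50%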
EBI2 ag – EBI2 agonist activity of antagonist hits, confirmation, counter-screen for EBI2 antagonist project, cell-based, single concentration, agonist mode, luminescence; activation, % at 5 µM; 2,400 tested, under 10 active; EBI2-expressing cells, 60 min; 0% vehicle, 100% 7α,25-dihydroxycholesterol control; shares compounds with EBI2 antag; AID 652000, 2013;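 active = activation of at least 50%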
bGal cs – E. coli beta-galactosidase enzyme inhibition, confirmation, counter-screen for EBI2 antagonist project, biochemical, luminescence, single concentration; shares compounds with EBI2 antag; hit rate 1% among 2,400; AID 652176, 2013; inhibition, % at 5 µM; purified beta-galactosidase, luminescent Galacton Star, 15 min;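 active = replicate-average signal at least 3 plate SD below neutral wells, shown as high inhibition, flagging enzyme-inhibiting false positives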;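 also: 0% = DMSO wells with enzyme and 100% = wells lacking enzyme; higher means stronger loss of beta-gal luminescence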
An asterisk follows results filed as active. Shown are actives, neighbours in structure and some others; about 1.5% of the full set was active somewhere.

`O=C(c1ccc(NC(=S)NCc2ccc(Cl)cc2)cc1)N1CCCCC1` gave APJ ag 0, EBI2 antag -6, CXCR6 block 2, APJ antagonist -8 and CCR6 antag -2.
For COc1ccccc1/C=N/NC(=O)NC12CC3CC(CC(C3)C1)C2 the results were APJ ag -4, EBI2 antag 47*, CXCR6 block -6, APJ antagonist -36, CCR6 antag 9, EBI2 antag conf 41, EBI2 ag 1 and bGal cs 4.
For CN(C)C(CNC(=O)c1ccc(S(=O)(=O)N(C)C)cc1)Cc1ccccc1 (configuration not stated) the results were APJ ag -1, EBI2 antag -1, CXCR6 block -4, APJ antagonist 8 and CCR6 antag -6.
Screening O=C(CCCc1nc2ccccc2s1)NC(c1ccccc1)c1ccccc1 returned APJ ag -5, EBI2 antag 77*, CXCR6 block -2, APJ antagonist 13, CCR6 antag -8, EBI2 antag conf 38, EBI2 ag -1 and bGal cs -12.
CCCCNc1c(-c2cccc(-c3ccc(OC)cc3)c2)nc2cc(C)ccn12 was read as APJ ag 7, EBI2 antag 0, CXCR6 block 5, APJ antagonist -28 and CCR6 antag -14.
For Cc1cc(Cl)n2c(nc3ccccc32)c1C#N the results were EBI2 antag -11, CXCR6 block 12 and CCR6 antag 17.
O=C(NCc1ccccc1)c1ccc(Oc2ccc(C(=O)NCc3ccccc3)cc2)cc1 was read as APJ ag -3, EBI2 antag 47*, CXCR6 block -2, APJ antagonist -7, CCR6 antag -7, EBI2 antag conf 21, EBI2 ag 1 and bGal cs 8.
COCCOC(=O)c1c(N)n(CCCN2CCOCC2)c2nc3ccccc3nc12 was read as APJ ag -5, EBI2 antag -6, CXCR6 block 8, APJ antagonist -6 and CCR6 antag 5.
Screening Cc1cccc[n+]1CC(=O)/C=C1\N(C)c2ccccc2C1(C)C returned APJ ag -3, EBI2 antag -17, CXCR6 block -3, APJ antagonist -4 and CCR6 antag -22.
For COc1ccc(N2CCN(C(=O)c3cc4c(C)nc5ccccc5c4o3)CC2)cc1 the results were APJ ag -2, EBI2 antag 54*, CXCR6 block 1, APJ antagonist 9, CCR6 antag 2, EBI2 antag conf 43, EBI2 ag 1 and bGal cs 8.
`Cc1nc(N/N=C/c2ccc(O)cc2)c2cnn(-c3ccccc3)c2n1` gave APJ ag -1, EBI2 antag 53*, CXCR6 block -4, APJ antagonist 4, CCR6 antag -7, EBI2 antag conf 28, EBI2 ag -1 and bGal cs -7.
Screening CC1(C)c2[nH]c3ccccc3c2C[C@@H]2C(=O)N(Cc3ccc(F)cc3)C(=O)N21 returned APJ ag 9, EBI2 antag -5, CXCR6 block -7, APJ antagonist -51 and CCR6 antag -13.
`COc1ccc(CNC(=O)C2CCN(S(=O)(=O)c3ccc4c(c3)N(C(C)=O)CCO4)CC2)cc1` gave APJ ag -1, EBI2 antag 73*, CXCR6 block -8, APJ antagonist 28, CCR6 antag 9, EBI2 antag conf 46, EBI2 ag 1 and bGal cs 3.
Screening COc1ccc(Cc2nnc(SCC(=O)NC3(C#N)CCCCC3)n2N)cc1 returned APJ ag -3, EBI2 antag 2, CXCR6 block -21, APJ antagonist 2 and CCR6 antag 9.
Screening COCCCN(C(=O)c1cc2c(s1)CCCCC2)c1c(N)n(Cc2ccccc2)c(=O)[nH]c1=O returned APJ ag 0, EBI2 antag -3, CXCR6 block -6, APJ antagonist 12 and CCR6 antag -11.
For Cc1cc(NC(=O)COC(=O)C2CSC3(C)CCC(=O)N23)ccc1Br (configuration not stated) the results were APJ ag -4, EBI2 antag -8, CXCR6 block 3, APJ antagonist -12 and CCR6 antag 3.
`Cc1cc(C)cc(C(=O)O/N=C(\N)c2ccc(Br)cc2)c1` gave APJ ag 6, EBI2 antag 22, CXCR6 block -8, APJ antagonist -38 and CCR6 antag 2.
O=C(c1cc2ccccc2o1)N1CCN(S(=O)(=O)c2c(F)cccc2F)CC1 was read as APJ ag -3, EBI2 antag 63*, CXCR6 block 2, APJ antagonist 4, CCR6 antag 11, EBI2 antag conf 43, EBI2 ag 0 and bGal cs 5.
CCOc1ccc(-c2c(C#N)c(N)nc3sc(C(=O)c4ccccc4)c(N)c23)cc1 was read as APJ ag -4, EBI2 antag 42*, CXCR6 block 14, APJ antagonist 5, CCR6 antag 8, EBI2 antag conf 20, EBI2 ag 1 and bGal cs 4.
For CC1CCN(C2=NC(=O)/C(=C/c3cn(-c4ccccc4)nc3-c3cccc(S(=O)(=O)N(C)C)c3)S2)CC1 the results were APJ ag -3, EBI2 antag 48*, CXCR6 block 21, APJ antagonist 31, CCR6 antag 14, EBI2 antag conf 40, EBI2 ag -1 and bGal cs -14.
`COc1cccc(N(CC(=O)NCCSc2ccc(Cl)cc2)S(C)(=O)=O)c1` gave APJ ag 1, EBI2 antag 87*, CXCR6 block -1, APJ antagonist 4, CCR6 antag 1, EBI2 antag conf 69*, EBI2 ag 1 and bGal cs 9.
Screening CCOC(=O)N1CCC(NC(=O)CC2C(=O)NCCN2Cc2cccc(F)c2F)CC1 (configuration not stated) returned APJ ag -5, EBI2 antag 7, CXCR6 block -3, APJ antagonist -4 and CCR6 antag 6.
Screening O=C(COc1ccc2ccccc2c1)N1CCN(C(=O)c2cccnc2)CC1 returned APJ ag 2, EBI2 antag 78*, CXCR6 block -4, APJ antagonist 2, CCR6 antag 5, EBI2 antag conf 64*, EBI2 ag -1 and bGal cs -16.
